Assay results taken from ChEMBL document CHEMBL1131634, “Axially chiral N-benzyl-N,7-dimethyl-5-phenyl-1, 7-naphthyridine-6-carboxamide derivatives as tachykinin NK1 receptor antagonists: determination of the absolute stereochemical requirements” (J Med Chem, 1998).

Legend:
Substance-P receptor = Substance-P receptor (Homo sapiens, UniProt P25103); experiment: Binding affinity at Tachykinin receptor 1 by measuring its ability to inhibit [125I]BH-SP binding in human IM-9 cells (Lymphoblast cells).; format: cell-based
Substance-P receptor, sequence (P25103 whole entry): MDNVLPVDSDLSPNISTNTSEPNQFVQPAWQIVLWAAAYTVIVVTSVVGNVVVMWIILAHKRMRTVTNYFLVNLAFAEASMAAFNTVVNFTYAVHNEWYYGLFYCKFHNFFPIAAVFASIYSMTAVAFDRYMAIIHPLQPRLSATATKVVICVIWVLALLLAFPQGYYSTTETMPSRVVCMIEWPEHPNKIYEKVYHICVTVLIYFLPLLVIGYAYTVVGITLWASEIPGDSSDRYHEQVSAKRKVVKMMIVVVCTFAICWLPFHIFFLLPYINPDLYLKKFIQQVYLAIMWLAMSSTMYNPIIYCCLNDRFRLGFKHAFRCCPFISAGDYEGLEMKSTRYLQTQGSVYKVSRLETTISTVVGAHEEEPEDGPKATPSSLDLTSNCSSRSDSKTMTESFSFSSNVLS

Cavia porcellus [1] = experiment: In vivo inhibition of capsaicin-induced plasma extravasation in guinea pig trachea on peroral administration; format: functional; conditions: po
In short: (§1)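 Guinea pigs received compound iv or po before capsaicin challenge, and tracheal plasma extravasation was measured. ID50 was derived from 5–8 animals per dose and reported with 95% confidence limits.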

Cavia porcellus [2] = experiment: In vivo inhibition of capsaicin-induced plasma extravasation in guinea pig trachea on intravenous administration.; format: functional; in short: as §1
Cavia porcellus [3] = experiment: In vivo inhibition (percentage) of capsaicin-induced plasma extravasation in guinea pig trachea on intravenous administration at 1.0 mg/kg; format: functional
In short: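 Guinea pigs were given a single iv dose of 1.0 mg/kg. Capsaicin-induced tracheal plasma extravasation was then measured, with percent inhibition reported (n = 5 or 6).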

IC50 (Substance-P receptor) | Structure (SMILES) | ED50 (Cavia porcellus [1]) | ED50 (Cavia porcellus [2]) | inhibition in vivo at 1 mg/kg (Cavia porcellus [3])
0.8 nM | Cc1ccc(-c2c(C(=O)N(C)[C@@H](C)c3cc(C(F)(F)F)cc(C(F)(F)F)c3)n(C)c(=O)c3ncccc23)cc1 (stereo in doubt; 3a-A) [7-METHYL-8-OXO-5-P-TOLYL-7,8-DIHYDRO-[1,7]NAPHTHYRIDINE-6-CARBOXYLIC ACID (S)-[(S)-1-(3,5-BIS-TRIFLUOROMETHYL-PHENYL)-ETHYL]-METHYL-AMIDE (ENANTIOMERIC MIX)] | 0.0677 mg/kg | 0.0093 mg/kg | 
44 nM | Cc1ccc(-c2c(C(=O)N(C)[C@@H](C)c3cc(C(F)(F)F)cc(C(F)(F)F)c3)n(C)c(=O)c3ncccc23)cc1 (stereo in doubt; 3a-B) [7-METHYL-8-OXO-5-P-TOLYL-7,8-DIHYDRO-[1,7]NAPHTHYRIDINE-6-CARBOXYLIC ACID (S)-[(S)-1-(3,5-BIS-TRIFLUOROMETHYL-PHENYL)-ETHYL]-METHYL-AMIDE (ENANTIOMERIC MIX)] |  |  | 61.8%
620 nM | Cc1ccc(-c2c(C(=O)N(C)[C@H](C)c3cc(C(F)(F)F)cc(C(F)(F)F)c3)n(C)c(=O)c3ncccc23)cc1 (stereo in doubt; 3b-B) [7-METHYL-8-OXO-5-P-TOLYL-7,8-DIHYDRO-[1,7]NAPHTHYRIDINE-6-CARBOXYLIC ACID (S)-[(R)-1-(3,5-BIS-TRIFLUOROMETHYL-PHENYL)-ETHYL]-METHYL-AMIDE (ENANTIOMERIC MIX)] |  |  | 6.9%

More lines, now with the values behind:

Structure (SMILES) | IC50 (Substance-P receptor) | ED50 (Cavia porcellus [1]) | ED50 (Cavia porcellus [2]) | inhibition in vivo at 1 mg/kg (Cavia porcellus [3])
Cc1ccc(-c2c(C(=O)N(C)[C@H](C)c3ccccc3)n(C)c(=O)c3ncccc23)cc1 | 130 nM |  |  | 
Cc1ccc(-c2c(C(=O)N(C)[C@H](C)c3cc(C(F)(F)F)cc(C(F)(F)F)c3)n(C)c(=O)c3ncccc23)cc1 (stereo in doubt; 3b-A) [7-METHYL-8-OXO-5-P-TOLYL-7,8-DIHYDRO-[1,7]NAPHTHYRIDINE-6-CARBOXYLIC ACID (S)-[(R)-1-(3,5-BIS-TRIFLUOROMETHYL-PHENYL)-ETHYL]-METHYL-AMIDE (ENANTIOMERIC MIX)] | 19 nM |  | 0.412 mg/kg | 
Cc1ccc(-c2c(C(=O)N(C)Cc3cc(C(F)(F)F)cc(C(F)(F)F)c3)n(C)c(=O)c3ncccc23)cc1 [7-METHYL-8-OXO-5-P-TOLYL-7,8-DIHYDRO-[1,7]NAPHTHYRIDINE-6-CARBOXYLIC ACID (3,5-BIS-TRIFLUOROMETHYL-BENZYL)-METHYL-AMIDE (STRUCTURAL MIX)] |  | 0.11 mg/kg |  | 
